Assay results published in ChEMBL document CHEMBL1138664, “Discovery of the pyrrolo[2,1-f][1,2,4]triazine nucleus as a new kinase inhibitor template” (J Med Chem, 2004).

Legend:
[1] = biological target: Vascular endothelial growth factor receptor 2 (Homo sapiens, UniProt P35968); experiment: In vitro inhibition of Vascular endothelial growth factor receptor 2
[2] = biological target: Epidermal growth factor receptor (Homo sapiens, UniProt P00533); experiment: In vitro inhibition of Epidermal growth factor receptor
Sequence of Epidermal growth factor receptor (P00533 whole entry): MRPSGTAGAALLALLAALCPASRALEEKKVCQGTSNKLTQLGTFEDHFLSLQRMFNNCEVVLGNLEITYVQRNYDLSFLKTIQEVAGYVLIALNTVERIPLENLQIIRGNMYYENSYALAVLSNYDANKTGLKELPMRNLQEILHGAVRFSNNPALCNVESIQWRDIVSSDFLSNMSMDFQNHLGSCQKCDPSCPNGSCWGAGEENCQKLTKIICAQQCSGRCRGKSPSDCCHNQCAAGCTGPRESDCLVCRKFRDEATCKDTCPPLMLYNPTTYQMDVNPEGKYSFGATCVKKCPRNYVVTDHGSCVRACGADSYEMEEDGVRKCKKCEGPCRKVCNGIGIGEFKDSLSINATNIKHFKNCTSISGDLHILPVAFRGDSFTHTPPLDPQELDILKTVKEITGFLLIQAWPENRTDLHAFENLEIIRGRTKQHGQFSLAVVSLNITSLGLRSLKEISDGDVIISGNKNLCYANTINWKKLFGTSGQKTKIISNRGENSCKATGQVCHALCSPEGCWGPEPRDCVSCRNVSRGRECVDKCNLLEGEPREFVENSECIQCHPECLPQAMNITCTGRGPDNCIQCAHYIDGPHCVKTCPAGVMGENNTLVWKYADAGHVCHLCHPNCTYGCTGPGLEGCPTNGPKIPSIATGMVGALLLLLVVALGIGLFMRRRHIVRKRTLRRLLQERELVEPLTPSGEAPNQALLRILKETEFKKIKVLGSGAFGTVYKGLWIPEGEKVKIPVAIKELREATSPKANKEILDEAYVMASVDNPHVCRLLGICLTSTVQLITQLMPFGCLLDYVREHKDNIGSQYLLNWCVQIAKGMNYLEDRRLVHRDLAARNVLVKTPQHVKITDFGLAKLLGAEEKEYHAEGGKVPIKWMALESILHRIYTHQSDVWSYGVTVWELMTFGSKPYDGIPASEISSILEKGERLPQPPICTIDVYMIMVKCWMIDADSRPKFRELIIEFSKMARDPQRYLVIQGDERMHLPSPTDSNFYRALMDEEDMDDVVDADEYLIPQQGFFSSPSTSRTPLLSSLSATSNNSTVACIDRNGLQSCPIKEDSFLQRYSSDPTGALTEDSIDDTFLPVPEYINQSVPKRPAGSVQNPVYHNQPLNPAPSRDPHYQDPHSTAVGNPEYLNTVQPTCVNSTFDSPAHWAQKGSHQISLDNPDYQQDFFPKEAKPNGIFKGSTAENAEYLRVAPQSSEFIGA

[3] = Compound was tested for its inhibitory effect on the proliferation of the colon adenocarcinoma cell line DiFi; details: Homo sapiens
[4] = biological target: Vascular endothelial growth factor receptor (Homo sapiens, UniProt P17948+P35916+P35968); experiment: Inhibition of VEGF-stimulated human umbilical vein endothelial cell proliferation; type: functional, cell-based
How it was run: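 HUVECs under passage 3, plated 2 × 10^3/well in minimal medium with 1% heat-inactivated FBS on collagen IV; after 24 h, VEGF 80 ng/mL and serial compound dilutions; 3H-thymidine pulse (0.5 µCi) at 48 h for 24 h. IC50 as concentration halving thymidine uptake relative to untreated VEGF-stimulated cells.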

[5] = biological target: Epidermal growth factor receptor and ErbB2 (HER1 and HER2) (Homo sapiens, UniProt P04626+P00533); experiment: Inhibition of EGF-stimulated human umbilical vein endothelial cell proliferation; type: functional, cell-based
How it was run: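 Primary HUVECs (passage ≤3) seeded 2 × 10^3/well on collagen IV in minimal medium, 1% heat-inactivated FBS, 24 h; compound dilutions added with EGF 5 ng/mL; 48 h later 3H-thymidine 0.5 µCi, further 24 h. IC50 = concentration giving 50% less tritium incorporation than untreated EGF-stimulated cells, from dose-response curves.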

Sequence of Vascular endothelial growth factor receptor 2 (P35968 whole entry): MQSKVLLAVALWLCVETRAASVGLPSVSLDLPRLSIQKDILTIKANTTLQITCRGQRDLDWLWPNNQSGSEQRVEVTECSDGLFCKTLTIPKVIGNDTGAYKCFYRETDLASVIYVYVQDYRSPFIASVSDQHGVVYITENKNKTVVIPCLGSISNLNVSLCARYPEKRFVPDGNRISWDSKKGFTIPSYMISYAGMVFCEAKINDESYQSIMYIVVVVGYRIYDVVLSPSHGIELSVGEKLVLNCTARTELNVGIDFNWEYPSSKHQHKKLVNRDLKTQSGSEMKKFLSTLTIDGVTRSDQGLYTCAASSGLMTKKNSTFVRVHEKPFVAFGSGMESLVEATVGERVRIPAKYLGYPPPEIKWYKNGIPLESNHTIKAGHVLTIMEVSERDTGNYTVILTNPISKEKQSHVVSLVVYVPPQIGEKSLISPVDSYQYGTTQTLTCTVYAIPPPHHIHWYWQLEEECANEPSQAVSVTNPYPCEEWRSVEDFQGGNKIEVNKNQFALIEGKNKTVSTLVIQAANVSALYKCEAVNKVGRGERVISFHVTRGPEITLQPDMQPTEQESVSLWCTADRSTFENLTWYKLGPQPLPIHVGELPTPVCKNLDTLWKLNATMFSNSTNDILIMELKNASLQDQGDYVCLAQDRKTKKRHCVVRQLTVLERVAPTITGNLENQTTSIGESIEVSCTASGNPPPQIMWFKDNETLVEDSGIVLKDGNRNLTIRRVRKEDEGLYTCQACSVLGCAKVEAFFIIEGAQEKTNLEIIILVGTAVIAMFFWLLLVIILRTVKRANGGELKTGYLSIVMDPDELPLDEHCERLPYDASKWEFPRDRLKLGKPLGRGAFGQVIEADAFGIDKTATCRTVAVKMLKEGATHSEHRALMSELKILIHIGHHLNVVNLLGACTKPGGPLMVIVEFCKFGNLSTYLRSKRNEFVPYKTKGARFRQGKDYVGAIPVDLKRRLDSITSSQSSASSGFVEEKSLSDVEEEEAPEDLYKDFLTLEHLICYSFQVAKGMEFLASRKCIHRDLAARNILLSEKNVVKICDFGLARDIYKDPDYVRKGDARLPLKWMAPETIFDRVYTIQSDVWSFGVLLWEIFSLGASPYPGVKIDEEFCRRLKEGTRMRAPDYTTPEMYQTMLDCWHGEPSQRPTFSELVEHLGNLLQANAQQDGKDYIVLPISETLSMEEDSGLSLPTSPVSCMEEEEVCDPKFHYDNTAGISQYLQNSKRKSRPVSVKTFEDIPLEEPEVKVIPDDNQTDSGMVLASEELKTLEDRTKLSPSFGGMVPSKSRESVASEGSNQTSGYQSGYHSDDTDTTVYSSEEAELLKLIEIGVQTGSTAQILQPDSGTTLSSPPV

SMILES	IC50 [1]	IC50 [2]	IC50 [3]	IC50 [4]	IC50 [5]
Cc1ccn2ncnc(Nc3ccc(F)c(Cl)c3)c12	> 10000 nM	100 nM	3.06 µM	> 2500 nM	602 nM
Cc1cc2c(Nc3ccc(F)c(Cl)c3)ncnn2c1	> 2000 nM	150 nM	1.6 µM	> 2500 nM	509 nM
Cc1cc2c(Nc3ccc(C)c(O)c3)ncnn2c1	400 nM	650 nM	> 10 µM	213 nM	644 nM
Cc1ccc(Nc2ncnn3cccc23)cc1O	1440 nM	510 nM	10 µM	360 nM	–
Fc1ccc(Nc2ncnn3cccc23)cc1Cl	> 10000 nM	110 nM	1.84 µM	> 2500 nM	345 nM
Cc1ccc2c(Nc3ccc(F)c(Cl)c3)ncnn12	> 2000 nM	3250 nM	> 10 µM	> 2500 nM	> 2500 nM
Cc1ccc(Nc2ncnn3c(C)ccc23)cc1O	> 10000 nM	29400 nM	> 10 µM	477 nM	101 nM
Cc1ccc(Nc2ncnn3cc(C)c(C)c23)cc1O	20 nM	200 nM	> 10 µM	310 nM	–
Cc1ccc(Nc2ncnn3ccc(C)c23)cc1O	60 nM	340 nM	> 10 µM	98 nM	270 nM
